From article PMC3038628 (Journal of molecular biology, 2010)

What was measured:
[1] = FRET assay of NBD-Toc transfer from α-TTP variants to LUVs; format: biochemical; conditions: for Rate of NBD-Toc transfer to LUV, Rate: PC vesicles, 0.225 μM NBD-Toc, 2 μM α-TTP, 100 μM vesicles, room temperature; for Rate of NBD-Toc transfer to LUV, Rate^mut/Rate^wt: relative to wild type
Method in brief: (§1)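 Each protein (4 μM) was preloaded with 0.45 μM NBD-Toc for 15 min in SET buffer (pH 7.4). It was then stopped-flow mixed at room temperature with 200 μM acceptor vesicles of 97% liver PC and 3% TRITC-PE (finals 0.225 μM, 2 μM, 100 μM). Vesicles were sonicated SUVs (~60 nm) or extruded LUVs (150 nm). NBD quench was normalised to initial fluorescence and fitted single-exponentially.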

[2] = FRET assay of NBD-Toc transfer from α-TTP variants to SUVs; format: biochemical; conditions: for Rate of NBD-Toc transfer to SUV, Rate: PC vesicles, 0.225 μM NBD-Toc, 2 μM α-TTP, 100 μM vesicles, room temperature; for Rate of NBD-Toc transfer to SUV, Rate^mut/Rate^wt: relative to wild type; for Reduction of rate of transfer to SUVs: reduction relative to wild type
Method in brief: as §1

[3] = Dual polarization interferometry of protein adsorption to immobilized bilayer; format: binding; conditions: for Ads^mut/Ads^wt (0.50 μM injection): 0.50 μM protein injection; for Ads^mut/Ads^wt (1.0 μM injection): 1.0 μM protein injection; for Fold change in affinity: relative to wild type; for Adsorption/binding to immobilized bilayers by DPI, % of wild type: injection concentration not stated
Method in brief: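 Recombinant α-TTP (E. coli BL21(DE3), glutathione affinity, thrombin-cleaved) was dialysed 1 h at 4 °C into pH 7.4 phosphate/137 mM NaCl buffer. It was injected at 25 μl/min for 8 min over a 90:10 DOPC:DOPS bilayer on a silicon oxynitride chip at 20 °C. Adsorbed mass was measured at 0.5 and 1.0 μM in quadruplicate, two channels each. Kd came from fitting Bmax against concentration.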

Molecule: WT: human α-tocopherol transfer protein, wild type, expressed in E. coli as GST fusion and cleaved
- Reduction of transfer rate with LUVs versus SUVs ([1]; LUVs compared with SUVs): 8 fold
- Rate of NBD-Toc transfer to LUV, Rate [1]: 0.016 ± 0.002 s⁻¹
- Rate of NBD-Toc transfer to LUV, Rate^mut/Rate^wt [1]: 100%
- Rate of NBD-Toc transfer to SUV, Rate [2]: 0.127 ± 0.012 s⁻¹
- Rate of NBD-Toc transfer to SUV, Rate^mut/Rate^wt [2]: 100%
- Ads^mut/Ads^wt (0.50 μM injection) [3]: 1
- Ads^mut/Ads^wt (1.0 μM injection) [3]: 1
- Fold change in affinity [3]: 0

B1: M264D: α-TTP mutant; surface methionine replaced with aspartate in a region predicted distant from the membrane plane (protein, UniProt P49638 1-278, looked up, variant M264D)
Alpha-tocopherol transfer …: MAEARSQPSAGPQLNALPDHSPLLQPGLAALRRRAREAGVPLAPLPLTDSFLLRFLRARDFDLDLAWRLLKNYYKWRAECPEISADLHPRSIIGLLKAGYHGVLRSRDPTGSKVLIYRIAHWDPKVFTAYDVFRVSLITSELIVQEVETQRNGIKAIFDLEGWQFSHAFQITPSVAKKIAAVLTDSFPLKVRGIHLINEPVIFHAVFSMIKPFLTEKIKERIHMHGNNYKQSLLQHFPDILPLEYGGEEFSMEDICQEWTNFIDKSEDYLSSISESIQ
- Rate of NBD-Toc transfer to LUV, Rate [1]: 0.008 ± 0.001 s⁻¹
- Reduction of rate of ligand deposition in LUVs ([1]; reduction relative to wild type): 50%
- Rate of NBD-Toc transfer to LUV, Rate^mut/Rate^wt [1]: 50%
- Rate of NBD-Toc transfer to SUV, Rate [2]: 0.116 ± 0.013 s⁻¹
- Reduction of rate of transfer to SUVs [2]: 9%
- Rate of NBD-Toc transfer to SUV, Rate^mut/Rate^wt [2]: 91%
- Ads^mut/Ads^wt (0.50 μM injection) [3]: 0.66
- Ads^mut/Ads^wt (1.0 μM injection) [3]: 0.81

B2: K211A: α-TTP mutant, surface Lys211 (helix A10) to Ala (protein, UniProt P49638 1-278, looked up, variant K211A)
Alpha-tocopherol transfer …: MAEARSQPSAGPQLNALPDHSPLLQPGLAALRRRAREAGVPLAPLPLTDSFLLRFLRARDFDLDLAWRLLKNYYKWRAECPEISADLHPRSIIGLLKAGYHGVLRSRDPTGSKVLIYRIAHWDPKVFTAYDVFRVSLITSELIVQEVETQRNGIKAIFDLEGWQFSHAFQITPSVAKKIAAVLTDSFPLKVRGIHLINEPVIFHAVFSMIAPFLTEKIKERIHMHGNNYKQSLLQHFPDILPLEYGGEEFSMEDICQEWTNFIMKSEDYLSSISESIQ
- Rate of NBD-Toc transfer to LUV, Rate [1]: 0.011 ± 0.001 s⁻¹
- Rate of NBD-Toc transfer to LUV, Rate^mut/Rate^wt [1]: 69%
- Rate of NBD-Toc transfer to SUV, Rate [2]: 0.105 ± 0.008 s⁻¹
- Rate of NBD-Toc transfer to SUV, Rate^mut/Rate^wt [2]: 83%
- Ads^mut/Ads^wt (0.50 μM injection) [3]: 1.23
- Ads^mut/Ads^wt (1.0 μM injection) [3]: 0.95
- Adsorption/binding to immobilized bilayers by DPI, % of wild type [3]: 123%

B3: I202D: α-TTP mutant, Ile202 to Asp (helix A10) (protein, UniProt P49638 1-278, looked up, variant I202D)
Alpha-tocopherol transfer …: MAEARSQPSAGPQLNALPDHSPLLQPGLAALRRRAREAGVPLAPLPLTDSFLLRFLRARDFDLDLAWRLLKNYYKWRAECPEISADLHPRSIIGLLKAGYHGVLRSRDPTGSKVLIYRIAHWDPKVFTAYDVFRVSLITSELIVQEVETQRNGIKAIFDLEGWQFSHAFQITPSVAKKIAAVLTDSFPLKVRGIHLINEPVDFHAVFSMIKPFLTEKIKERIHMHGNNYKQSLLQHFPDILPLEYGGEEFSMEDICQEWTNFIMKSEDYLSSISESIQ
- Rate of NBD-Toc transfer to LUV, Rate [1]: 0.005 ± 0.002 s⁻¹
- Rate of NBD-Toc transfer to LUV, Rate^mut/Rate^wt [1]: 31%
- Rate of NBD-Toc transfer to SUV, Rate [2]: 0.028 ± 0.002 s⁻¹
- Reduction of rate of transfer to SUVs [2]: 78%
- Rate of NBD-Toc transfer to SUV, Rate^mut/Rate^wt [2]: 22%
- Ads^mut/Ads^wt (0.50 μM injection) [3]: 0.29
- Ads^mut/Ads^wt (1.0 μM injection) [3]: 0.27
- Fold change in affinity [3]: 5

B4: R192H: naturally-occurring α-TTP mutant associated with heritable mild vitamin E deficiency in humans (protein, UniProt P49638 1-278, looked up, variant R192H)
Alpha-tocopherol transfer …: MAEARSQPSAGPQLNALPDHSPLLQPGLAALRRRAREAGVPLAPLPLTDSFLLRFLRARDFDLDLAWRLLKNYYKWRAECPEISADLHPRSIIGLLKAGYHGVLRSRDPTGSKVLIYRIAHWDPKVFTAYDVFRVSLITSELIVQEVETQRNGIKAIFDLEGWQFSHAFQITPSVAKKIAAVLTDSFPLKVHGIHLINEPVIFHAVFSMIKPFLTEKIKERIHMHGNNYKQSLLQHFPDILPLEYGGEEFSMEDICQEWTNFIMKSEDYLSSISESIQ
- Rate of NBD-Toc transfer to LUV, Rate [1]: 0.012 ± 0.003 s⁻¹
- Rate of NBD-Toc transfer to LUV, Rate^mut/Rate^wt [1]: 75%
- Rate of NBD-Toc transfer to SUV, Rate [2]: 0.106 ± 0.008 s⁻¹
- Rate of NBD-Toc transfer to SUV, Rate^mut/Rate^wt [2]: 83%
- Ads^mut/Ads^wt (0.50 μM injection) [3]: 1.58
- Ads^mut/Ads^wt (1.0 μM injection) [3]: 1.50
- Adsorption/binding to immobilized bilayers by DPI, % of wild type [3]: ~ 150%
- Binding to immobilized bilayers, % of WT ([3]; printed "for LUVs"): 150%
- Binding to immobilized bilayers, % of WT ([3]; printed "for SUVs"): 158%

B5: I202D/M209D: α-TTP double mutant (protein, UniProt P49638 1-278, looked up, variant I202D M209D)
Alpha-tocopherol transfer …: MAEARSQPSAGPQLNALPDHSPLLQPGLAALRRRAREAGVPLAPLPLTDSFLLRFLRARDFDLDLAWRLLKNYYKWRAECPEISADLHPRSIIGLLKAGYHGVLRSRDPTGSKVLIYRIAHWDPKVFTAYDVFRVSLITSELIVQEVETQRNGIKAIFDLEGWQFSHAFQITPSVAKKIAAVLTDSFPLKVRGIHLINEPVDFHAVFSDIKPFLTEKIKERIHMHGNNYKQSLLQHFPDILPLEYGGEEFSMEDICQEWTNFIMKSEDYLSSISESIQ
- Rate of NBD-Toc transfer to LUV, Rate [1]: 0.008 ± 0.003 s⁻¹
- Rate of NBD-Toc transfer to LUV, Rate^mut/Rate^wt [1]: 50%
- Rate of NBD-Toc transfer to SUV, Rate^mut/Rate^wt [2]: 11%
- Ads^mut/Ads^wt (0.50 μM injection) [3]: 0.13
- Ads^mut/Ads^wt (1.0 μM injection) [3]: 0.07
- Fold change in affinity [3]: 10.9

B6: M209D: α-TTP mutant, Met209 to Asp (helix A10) (protein, UniProt P49638 1-278, looked up, variant M209D)
Alpha-tocopherol transfer …: MAEARSQPSAGPQLNALPDHSPLLQPGLAALRRRAREAGVPLAPLPLTDSFLLRFLRARDFDLDLAWRLLKNYYKWRAECPEISADLHPRSIIGLLKAGYHGVLRSRDPTGSKVLIYRIAHWDPKVFTAYDVFRVSLITSELIVQEVETQRNGIKAIFDLEGWQFSHAFQITPSVAKKIAAVLTDSFPLKVRGIHLINEPVIFHAVFSDIKPFLTEKIKERIHMHGNNYKQSLLQHFPDILPLEYGGEEFSMEDICQEWTNFIMKSEDYLSSISESIQ
- Rate of NBD-Toc transfer to LUV, Rate [1]: 0.013 ± 0.001 s⁻¹
- Rate of NBD-Toc transfer to LUV, Rate^mut/Rate^wt [1]: 81%
- Rate of NBD-Toc transfer to SUV, Rate [2]: 0.047 ± 0.004 s⁻¹
- Reduction of rate of transfer to SUVs [2]: 63%
- Rate of NBD-Toc transfer to SUV, Rate^mut/Rate^wt [2]: 37%
- Ads^mut/Ads^wt (0.50 μM injection) [3]: 0.39
- Ads^mut/Ads^wt (1.0 μM injection) [3]: 0.42
- Fold change in affinity [3]: 1.2

B7: M209A: α-TTP mutant, Met209 to Ala (protein, UniProt P49638 1-278, looked up, variant M209A)
Alpha-tocopherol transfer …: MAEARSQPSAGPQLNALPDHSPLLQPGLAALRRRAREAGVPLAPLPLTDSFLLRFLRARDFDLDLAWRLLKNYYKWRAECPEISADLHPRSIIGLLKAGYHGVLRSRDPTGSKVLIYRIAHWDPKVFTAYDVFRVSLITSELIVQEVETQRNGIKAIFDLEGWQFSHAFQITPSVAKKIAAVLTDSFPLKVRGIHLINEPVIFHAVFSAIKPFLTEKIKERIHMHGNNYKQSLLQHFPDILPLEYGGEEFSMEDICQEWTNFIMKSEDYLSSISESIQ
- Rate of NBD-Toc transfer to LUV, Rate [1]: 0.025 ± 0.005 s⁻¹
- Rate of NBD-Toc transfer to LUV, Rate^mut/Rate^wt [1]: 156%
- Rate of NBD-Toc transfer to SUV, Rate [2]: 0.140 ± 0.012 s⁻¹
- Effect on rate of NBD-Toc transfer to SUVs (in words) ([2]; compared with wild type or single mutants): essentially no effect
- Rate of NBD-Toc transfer to SUV, Rate^mut/Rate^wt [2]: 110%
- Ads^mut/Ads^wt (0.50 μM injection) [3]: 1.01
- Ads^mut/Ads^wt (1.0 μM injection) [3]: 1.12

B8: F165D/M209D: α-TTP double mutant (protein, UniProt P49638 1-278, looked up, variant F165D M209D)
Alpha-tocopherol transfer …: MAEARSQPSAGPQLNALPDHSPLLQPGLAALRRRAREAGVPLAPLPLTDSFLLRFLRARDFDLDLAWRLLKNYYKWRAECPEISADLHPRSIIGLLKAGYHGVLRSRDPTGSKVLIYRIAHWDPKVFTAYDVFRVSLITSELIVQEVETQRNGIKAIFDLEGWQDSHAFQITPSVAKKIAAVLTDSFPLKVRGIHLINEPVIFHAVFSDIKPFLTEKIKERIHMHGNNYKQSLLQHFPDILPLEYGGEEFSMEDICQEWTNFIMKSEDYLSSISESIQ
- Rate of NBD-Toc transfer to LUV, Rate [1]: 0.010 ± 0.001 s⁻¹
- Rate of NBD-Toc transfer to LUV, Rate^mut/Rate^wt [1]: 62%
- Rate of NBD-Toc transfer to SUV, Rate [2]: 0.034 ± 0.003 s⁻¹
- Rate of NBD-Toc transfer to SUV, Rate^mut/Rate^wt [2]: 27%
- Ads^mut/Ads^wt (0.50 μM injection) [3]: 0.01
- Ads^mut/Ads^wt (1.0 μM injection) [3]: 0.18
